Experimental data gathered from unrelated publications.
Protocols differ between the studies behind these lines.
Target: Phosphatidylinositol 4-phosphate 5-kinase type-1 gamma (PIP5K1C, Homo sapiens, UniProt O60331)

COc1ccc2[nH]c3c4[nH]c5ccc(OC)cc5c4c4c(c3c2c1)C(=O)NC4=O — remaining binding (binding; 1 µM): 81%
CO[C@@H]1[C@H](N(C)C(=O)c2ccccc2)C[C@H]2O[C@]1(C)n1c3ccccc3c3c4c(c5c6ccccc6n2c5c31)C(=O)NC4 — inhibition (enzyme activity; inhibitor; 1 µM): 11%
CC(C)S(=O)(=O)c1ccc2nccc(Nc3ccc4sc(C5CCCC5)nc4c3)c2c1 — activity vs control (enzyme activity; inhibitor; 1 µM): 105%
COc1ccc2oc(-c3ccc4nc(N)oc4c3)c/c(=N\c3ccccc3NC(=O)CCN)c2c1 — remaining binding (binding; 1 µM): 102%
C1=C/COCc2cc(ccc2OCCN2CCCC2)Nc2nccc(n2)-c2cccc(c2)COC/1 — remaining binding (binding; 0.1 µM): 60%
CCCCC(=O)Nc1ccc(-c2ccc3ncn(CCC)c(=O)c3c2)cn1 — remaining binding (binding; competition with immobilised ligand; 0.5 µM): 96%
Cc1ccc(NC(=O)c2ccnc(C(F)(F)F)c2)cc1-c1cc(OCCO)nc(N2CCOCC2)c1 — remaining binding (binding; 1 µM): 98%
CC#CC(=O)N1CCC[C@H]1c1nc(-c2ccc(C(=O)Nc3ccccn3)cc2)c2c(N)nccn12 — inhibition (enzyme activity; inhibitor; 1 µM): 0%
